# Measured values as given in ChEMBL document CHEMBL3352136, “Vinylated linear P2 pyrimidinyloxyphenylglycine based inhibitors of the HCV NS3/4A protease and corresponding macrocycles” (Bioorg Med Chem, 2014).
# Legend:
# [1] = target: Hepatitis C virus serine protease, NS3/NS4A (Hepatitis C virus, UniProt A3EZI9+D2K2A8); assay: (§1) Inhibition of HCV genotype 1a NS3/4A protease using Ac-DED(Edans)EEAbu-psi[COO]ASK(Dabcyl)-NH2 as substrate by FRET assay; design: species or system Hepatitis C virus subtype 1a
# Summary of the method: (§2)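 Full-length NS3/4A (protease–helicase/NTPase, genotype 1a) measured by FRET. Buffer: 50 mM HEPES pH 7.5, 10 mM DTT, 40% glycerol, 0.1% n-octyl-β-D-glucoside, 3.3% DMSO. Ki values derived.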
# [2] = Solubility of the compound in PBS after 2 hrs by LC-MS/MS analysis; type: physicochemical
# Summary of the method: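 DMSO stock (10 mM) added to PBS to 1% final DMSO, rotated in glass vials 2 h at 37 °C. Centrifuged 10,000g for 30 min, then supernatant quantified by LC–MS/MS. Upper detection limit 100 µM.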
# [3] = Apparent permeability from apical to basolateral side in human Caco2 cells; type: ADME, cell-based; conditions: Caco-2
# Summary of the method: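 Caco-2 monolayers on polycarbonate filter inserts, cells kept in 90% air/10% CO2. Compound diluted from 10 mM DMSO stock to 10 µM (final DMSO 0.1%) in FASSIF pH 7.4 on apical donor side. Receiver is HBSS pH 7.4 with 1% (w/v) BSA. Run at 37 °C with 500 rpm stirring. Receiver sampled at 15, 30 and 60 min, donor sampled at 60 min for mass balance. Membrane integrity checked afterwards, LC/MS/MS read-out, at least triplicates.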
# [4] = (§3) Intrinsic clearance in human liver microsomes preincubated for 5 mins by LC/MS/MS analysis; type: ADME; conditions: liver microsomes
# Summary of the method: (§4)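 Compound at 1 µM preincubated 5 min at 37 °C with pooled human liver microsomes (0.5 mg/mL) in 0.1 M potassium phosphate pH 7.4. Reaction started with NADPH (1 mM final) and stopped at 0, 5, 15 and 40 min with ice-cold acetonitrile containing internal standard. LC/MS/MS read-out. ln(% remaining) regressed linearly on time; t1/2 and Clint derived assuming first-order kinetics. Dextromethorphan (3 µM) and midazolam (5 µM) served as CYP2D6/CYP3A4 controls.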
# [5] = (§5) Half life in human liver microsomes preincubated for 5 mins by LC/MS/MS analysis; type: ADME; conditions: liver microsomes; summary of the method: as §4
# Hepatitis C virus [6] = assay: Antiviral activity against HCV genotype 1b infected in human Huh-7 cells by firefly luciferase assay; type: functional, cell-based, Hepacivirus hominis
# Summary of the method: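 Huh-7 cells carrying a subgenomic HCV genotype 1b replicon with firefly luciferase reporter; EC50 derived from luciferase signal.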
# Hepatitis C virus [7] = assay: Antiviral activity against HCV genotype 1a; type: functional, Hepacivirus hominis; conditions: subtype 1a
# [8] = target: Hepatitis C virus serine protease, NS3/NS4A (Hepatitis C virus, UniProt A3EZI9+D2K2A8, A156T); assay: Inhibition of HCV NS3/4A protease A156T mutant using Ac-DED(Edans)EEAbu-psi[COO]ASK(Dabcyl)-NH2 as substrate by FRET assay; design: species or system Hepacivirus hominis
# [9] = target: Hepatitis C virus serine protease, NS3/NS4A (Hepatitis C virus, UniProt A3EZI9+D2K2A8, D168V); assay: Inhibition of HCV NS3/4A protease D168V mutant using Ac-DED(Edans)EEAbu-psi[COO]ASK(Dabcyl)-NH2 as substrate by FRET assay; design: species or system Hepacivirus hominis
# [10] = target: Hepatitis C virus serine protease, NS3/NS4A (Hepatitis C virus, UniProt A3EZI9+D2K2A8, R155K); assay: Inhibition of HCV NS3/4A protease R155K mutant using Ac-DED(Edans)EEAbu-psi[COO]ASK(Dabcyl)-NH2 as substrate by FRET assay; design: species or system Hepacivirus hominis
# Liver microsome [11] = assay: as §3; type: ADME; conditions: microsomes, 5 min; summary of the method: as §4
# Liver microsome [12] = assay: as §5; type: ADME; conditions: microsomes; summary of the method: as §4
# [13] = target: Hepatitis C virus serine protease, NS3/NS4A (Hepatitis C virus, UniProt D2K2A8+A3EZI9); assay: as §1; design: species or system Hepatitis C virus subtype 1a; summary of the method: as §2
compound,measurement,setting,value
C=CCCCS(=O)(=O)NC(=O)[C@H](CCC)NC(=O)[C@@H](NC(=O)[C@@H](NC(=O)OC(C)(C)C)C(C)(C)C)c1ccc(Oc2cc(-c3ccccc3)nc3cc(OC)ccc23)c(C=C)c1,Ki,[1],63 nM
C=CCCCS(=O)(=O)NC(=O)[C@H](CCC)NC(=O)[C@@H]1C[C@@H](Oc2cc(-c3ccccc3)nc3cc(OC)ccc23)CN1C(=O)[C@@H](NC(=O)OC(C)(C)C)C(C)(C)C,Ki,[1],300 nM
COc1ccc2c(O[C@@H]3C[C@@H](C(=O)Nc4ccccc4C(=O)NS(=O)(=O)c4ccccc4)N(C(=O)[C@@H](NC(=O)OC(C)(C)C)C(C)(C)C)C3)cc(-c3ccccc3)nc2c1,Ki,[1],830 nM
COc1ccc2c(O[C@@H]3C[C@H]4C(=O)N[C@]5(C(=O)O)C[C@H]5/C=C\CCCCC[C@H](NC(=O)OC5CCCC5)C(=O)N4C3)cc(-c3csc(NC(C)C)n3)nc2c1,Ki,[1],0.3 nM
C=CCCCS(=O)(=O)NC(=O)c1ccccc1NC(=O)[C@@H](NC(=O)[C@@H](NC(=O)OC(C)(C)C)C(C)(C)C)c1ccc(Oc2cc(OC)nc(-c3ccccc3)n2)c(C=C)c1,Ki,[1],26 nM
same,solubility at 2 h,[2],66 µM
same,Papp A→B,[3],1.7 ×10⁻⁶ cm/s
same,microsomal CLint,[4],17 µL/min/mg
same,half-life,[5],83 min
same,EC50,Hepatitis C virus [6],> 10000 nM
C=CCCCS(=O)(=O)NC(=O)c1ccccc1NC(=O)[C@H](NC(=O)[C@@H](NC(=O)OC(C)(C)C)C(C)(C)C)c1ccc(Oc2cc(OC)nc(-c3ccccc3)n2)c(C=C)c1,Ki,[1],33 nM
same,EC50,Hepatitis C virus [6],> 10000 nM
C=CCCCS(=O)(=O)NC(=O)c1ccccc1NC(=O)[C@@H](NC(=O)OC(C)(C)C)c1ccc(Oc2cc(OC)nc(-c3ccccc3)n2)c(C=C)c1,Ki,[1],190 nM
same,solubility at 2 h,[2],101 µM
same,Papp A→B,[3],1 ×10⁻⁶ cm/s
CCC[C@H](NC(=O)C1[C@H]2CCC[C@H]2CN1C(=O)[C@@H](NC(=O)[C@@H](NC(=O)c1cnccn1)C1CCCCC1)C(C)(C)C)C(=O)C(=O)NC1CC1 (stereo partly specified),Ki,[1],40 nM
same,EC50,Hepatitis C virus [7],350 nM
COc1ccc2c(Oc3ccc([C@H](NC(=O)[C@@H](NC(=O)OC(C)(C)C)C(C)(C)C)C(=O)Nc4ccccc4C(=O)NS(=O)(=O)c4ccccc4)cc3)cc(-c3ccccc3)nc2c1,Ki,[1],310 nM
C=CCCCS(=O)(=O)NC(=O)c1ccccc1NC(=O)[C@@H](NC(=O)OC(C)(C)C)c1ccc(Oc2cc(C=C)nc(-c3ccccc3)n2)cc1,Ki,[1],220 nM
C=CCCCS(=O)(=O)NC(=O)c1ccccc1NC(=O)[C@@H](NC(=O)OC(C)(C)C)c1ccc(Oc2cc(OC)nc(-c3ccccc3)n2)cc1,Ki,[1],600 nM
same,solubility at 2 h,[2],93 µM
same,Papp A→B,[3],4 ×10⁻⁶ cm/s
same,microsomal CLint,[4],86 µL/min/mg
same,half-life,[5],16 min
C=CCCS(=O)(=O)NC(=O)c1ccccc1NC(=O)[C@@H](NC(=O)OC(C)(C)C)c1ccc(Oc2cc(OC)nc(-c3ccccc3)n2)c(C=C)c1,Ki,[1],370 nM
C=CCCCS(=O)(=O)NC(=O)c1ccccc1NC(=O)[C@@H](NC(=O)[C@@H](NC(=O)OCCC=C)C(C)(C)C)c1ccc(Oc2cc(C=C)nc(-c3ccccc3)n2)cc1,Ki,[1],110 nM
C=CCCCCC[C@H](NC(=O)OC(C)(C)C)C(=O)N[C@H](C(=O)Nc1ccccc1C(=O)NS(=O)(=O)CCCC=C)c1ccc(Oc2cc(OC)nc(-c3ccccc3)n2)cc1,Ki,[1],230 nM
same,solubility at 2 h,[2],91 µM
same,Papp A→B,[3],0.22 ×10⁻⁶ cm/s
same,microsomal CLint,[4],60 µL/min/mg
same,half-life,[5],23 min
C=CCCCS(=O)(=O)NC(=O)c1ccccc1NC(=O)[C@@H](NC(=O)[C@@H](NC(=O)OC(C)(C)C)C(C)(C)C)c1ccc(Oc2cc(OC)nc(-c3ccccc3)n2)cc1,Ki,[1],95 nM
same,solubility at 2 h,[2],33 µM
same,Papp A→B,[3],0.22 ×10⁻⁶ cm/s
same,microsomal CLint,[4],64 µL/min/mg
same,half-life,[5],22 min
CCC[C@@H]1NC(=O)[C@@H](NC(=O)[C@@H](NC(=O)OC(C)(C)C)C(C)(C)C)c2ccc(cc2)Oc2cc(nc(-c3ccccc3)n2)/C=C/CCCS(=O)(=O)NC1=O,Ki,[1],2400 nM
CC(C)(C)OC(=O)N[C@H](C(=O)N[C@@H]1C(=O)Nc2ccccc2C(=O)NS(=O)(=O)CCC/C=C/c2cc(nc(-c3ccccc3)n2)Oc2ccc1cc2)C(C)(C)C,Ki,[1],660 nM
COc1cc(Oc2ccc3cc2/C=C/CCS(=O)(=O)NC(=O)c2ccccc2NC(=O)[C@H]3NC(=O)OC(C)(C)C)nc(-c2ccccc2)n1,Ki,[1],1300 nM
COc1cc(Oc2ccc3cc2/C=C/CCS(=O)(=O)NC(=O)c2ccccc2NC(=O)[C@H]3NC(=O)[C@@H](NC(=O)OC(C)(C)C)C(C)(C)C)nc(-c2ccccc2)n1,Ki,[1],630 nM
COc1cc(Oc2ccc(C3NC(=O)[C@H](NC(=O)OC(C)(C)C)CCCCC/C=C/CCS(=O)(=O)NC(=O)c4ccccc4NC3=O)cc2)nc(-c2ccccc2)n1 (stereo partly specified),Ki,[1],220 nM
COc1cc(Oc2ccc(C3NC(=O)[C@H](NC(=O)OC(C)(C)C)CCCCCCCCCS(=O)(=O)NC(=O)c4ccccc4NC3=O)cc2)nc(-c2ccccc2)n1 (stereo partly specified),Ki,[1],130 nM
C=CCCCS(=O)(=O)NC(=O)c1ccccc1NC(=O)[C@H]1NC(=O)[C@H](C(C)(C)C)NC(=O)OCC/C=C/c2cc(nc(-c3ccccc3)n2)Oc2ccc1cc2,Ki,[1],390 nM
C=CCCCS(=O)(=O)NC(=O)[C@H](CCC)NC(=O)[C@H]1NC(=O)[C@H](C(C)(C)C)NC(=O)OCC/C=C/c2cc(nc(-c3ccccc3)n2)Oc2ccc1cc2,Ki,[1],1570 nM
C=CCCCS(=O)(=O)NC(=O)c1ccccc1NC(=O)[C@@H](NC(=O)[C@@H](NC(=O)OC(C)(C)C)C(C)(C)C)c1ccc(Oc2cc(-c3ccccc3)nc3cc(OC)ccc23)c(C=C)c1,EC50,Hepatitis C virus [6],5400 nM
C=CCCCS(=O)(=O)NC(=O)c1ccccc1NC(=O)[C@H](NC(=O)[C@@H](NC(=O)OC(C)(C)C)C(C)(C)C)c1ccc(Oc2cc(-c3ccccc3)nc3cc(OC)ccc23)c(C=C)c1,EC50,Hepatitis C virus [6],5400 nM
CC[C@@H]1C[C@]1(NC(=O)[C@@H]1C[C@@H]2CN1C(=O)[C@H](C(C)(C)C)NC(=O)OCC(C)(C)CCCCc1cccc3c1CN(C3)C(=O)O2)C(=O)NS(=O)(=O)C1CC1,Ki,[1],0.05 nM
same,EC50,Hepatitis C virus [7],5 nM
COc1ccc2c(O[C@@H]3C[C@H]4C(=O)N[C@]5(C(=O)NS(=O)(=O)C6CC6)C[C@H]5/C=C\CCCCN(C)C(=O)[C@@H]4C3)cc(-c3nc(C(C)C)cs3)nc2c1C,Ki,[1],0.36 nM
same,EC50,Hepatitis C virus [7],7.8 nM
"COc1cc(Oc2ccc(C3NC(=O)[C@H](NC(=O)OC(C)(C)C)CCCCC/C=C/CCCS(=O)(=O)NC(=O)c4ccccc4NC3=O)cc2)nc(-c2ccccc2)n1 (single isomer, unassigned; diastereomer 2)",Ki,[1],80 nM
same,Ki,[8],160 nM
same,Ki,[9],600 nM
same,Ki,[10],220 nM
same,Papp,[3],0.15 ×10⁻⁶ cm/s
same,microsomal intrinsic clearance,Liver microsome [11],137 µL/min/mg
same,t1/2,Liver microsome [12],10 min
same,EC50,Hepatitis C virus [6],15000 nM
"COc1cc(Oc2ccc(C3NC(=O)[C@H](NC(=O)OC(C)(C)C)CCCCCCCCCCS(=O)(=O)NC(=O)c4ccccc4NC3=O)cc2)nc(-c2ccccc2)n1 (single isomer, unassigned; diastereomer 2)",Ki,[1],110 nM
COc1cc(Oc2ccc(C3NC(=O)[C@H](NC(=O)OC(C)(C)C)CCCCC/C=C/CCCS(=O)(=O)NC(=O)c4ccccc4NC3=O)cc2)nc(-c2ccccc2)n1 (stereo in doubt; 29L),Ki,[1],110 nM
same,solubility at 2 h,[2],51 µM
same,Papp,[3],0.35 ×10⁻⁶ cm/s
same,microsomal CLint,[4],87 µL/min/mg
same,half-life,[5],16 min
COc1cc(Oc2ccc(C3NC(=O)[C@H](NC(=O)OC(C)(C)C)CCCCCCCCCCS(=O)(=O)NC(=O)c4ccccc4NC3=O)cc2)nc(-c2ccccc2)n1 (stereo in doubt; 31L),Ki,[13],110 nM
CC(C)(C)NC(=O)N[C@H](C(=O)N1C[C@H]2[C@@H]([C@H]1C(=O)NC(CC1CCC1)C(=O)C(N)=O)C2(C)C)C(C)(C)C (stereo partly specified) [BOCEPREVIR],Ki,[1],14 nM
